Assay [1] concerns the target T1, G-protein coupled receptor 35 (Homo sapiens, UniProt Q9HC97). Nature of the assay: Agonist activity at GPR35 in human HT-29 cells assessed as induction of cell desensitization to 1 uM zaprinast preincubated for 1 hr followed by zaprinast stimulation measured after 8 minutes by DMR assay. It is filed as cell-based. In short, it runs like this: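 Desensitization format in HT-29 cells on resonant waveguide grating biosensor plates, held in HBSS. […] Mean ± sd, two independent measurements, each with four replicates (n=8).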

In assay [2] the target is T1, G-protein coupled receptor 35. Nature of the assay: Agonist activity at TEV protease cleavage site linked GAL4-VP16-fused GPR35 in human Tango GPR35-bla U2OS cells assessed as induction of TEV protease-tagged beta-arrestin recruitment incubated for 5 hrs by beta-lactamase reporter gene assay relative to zaprinast. On the technique in general: Arrestin recruitment assays detect the binding of arrestin to an activated receptor.

Assay [3] has the same target. As to the kind of experiment: Agonist activity at GPR35 in human HT-29 cells in presence of antagonist ML-145 by DMR assay. It is filed as cell-based. The gist of the method:
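HT-29 DMR antagonist format: ML-145 was titrated against the coumarin agonist, each agonist given at its EC80–EC100 dose. Cells were kept in HBSS and equilibrated 1 h in the reader. IC50 was calculated from the DMR amplitude at 8 min post-stimulation. Mean ± sd, two independent measurements × four replicates (n=8).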

For assay [4] the target is unchanged. Nature of the assay: Agonist activity at TEV protease cleavage site linked GAL4-VP16-fused GPR35 in human Tango GPR35-bla U2OS cells assessed as induction of TEV protease-tagged beta-arrestin recruitment incubated for 5 hrs by beta-lactamase reporter gene assay.
For assay [5] the target is unchanged. Nature of the assay: Agonist activity at GPR35 in human HT-29 cells by DMR assay. It counts as cell-based. The gist of the method: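 HT-29 cells with endogenous GPR35, grown in McCoy's 5A with 10% FBS at 37 °C/5% CO2, seeded overnight to a confluent monolayer on resonant waveguide grating biosensor plates. Cells were washed, kept in HBSS for 1 h in the reader, and given a 2 min baseline before compound addition. Mean ± sd, two independent runs × four replicates (n=8).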

For assay [6] the target is unchanged. Nature of the assay: Agonist activity at human GPR35 expressed in CHO-K1 cells after 90 mins by beta-arrestin 2 recruitment assay. It is filed as cell-based.
The target is the same in assay [7]. Nature of the assay: Agonist activity at human GPR35 expressed in CHO-K1 cells by DMR assay. It counts as cell-based.
The target of assay [8] is T2, Type-1 angiotensin II receptor (Homo sapiens) (UniProt P30556).
T2 sequence (whole entry): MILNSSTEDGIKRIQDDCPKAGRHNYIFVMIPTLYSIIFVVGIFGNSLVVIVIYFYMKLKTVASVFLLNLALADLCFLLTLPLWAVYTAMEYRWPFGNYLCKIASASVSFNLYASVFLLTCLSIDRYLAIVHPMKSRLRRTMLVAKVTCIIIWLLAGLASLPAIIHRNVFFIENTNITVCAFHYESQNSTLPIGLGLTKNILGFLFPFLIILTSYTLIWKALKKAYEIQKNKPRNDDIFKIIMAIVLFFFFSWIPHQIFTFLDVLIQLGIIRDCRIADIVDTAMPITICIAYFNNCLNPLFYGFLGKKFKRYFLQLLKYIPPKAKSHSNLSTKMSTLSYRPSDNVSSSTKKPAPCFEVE
Nature of the assay: Agonist activity at angiotensin AT1 receptor in human A549 cells at 1 uM preincubated for 1 hr followed by angiotensin 2 addition by DMR assay. It counts as cell-based.

Assay [9] has as its target T3, B2 bradykinin receptor (Homo sapiens) (UniProt P30411).
T3 sequence (whole entry): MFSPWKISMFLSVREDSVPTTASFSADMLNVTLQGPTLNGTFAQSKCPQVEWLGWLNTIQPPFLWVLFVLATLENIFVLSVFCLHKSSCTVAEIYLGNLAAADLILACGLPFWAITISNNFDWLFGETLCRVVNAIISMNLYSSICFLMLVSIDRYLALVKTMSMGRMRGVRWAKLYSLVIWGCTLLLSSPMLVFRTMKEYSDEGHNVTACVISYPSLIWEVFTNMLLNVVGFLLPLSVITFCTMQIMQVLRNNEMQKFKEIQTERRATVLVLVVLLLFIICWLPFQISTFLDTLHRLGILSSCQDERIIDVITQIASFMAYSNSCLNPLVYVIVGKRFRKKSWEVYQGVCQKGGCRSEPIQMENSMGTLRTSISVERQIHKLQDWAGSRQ
As to the kind of experiment: Agonist activity at bradykinin B2 receptor in human A549 cells at 1 uM preincubated for 1 hr followed by bradykinin addition by DMR assay. It counts as cell-based.

The target in assay [10] is Histamine H1 receptor (Homo sapiens) (UniProt P35367). Nature of the assay: Agonist activity at histamine H1 receptor in human A431 cells at 1 uM preincubated for 1 hr followed by histamine addition by DMR assay. It counts as cell-based.
Chain of Histamine H1 receptor (Homo sapiens) (P35367 whole entry): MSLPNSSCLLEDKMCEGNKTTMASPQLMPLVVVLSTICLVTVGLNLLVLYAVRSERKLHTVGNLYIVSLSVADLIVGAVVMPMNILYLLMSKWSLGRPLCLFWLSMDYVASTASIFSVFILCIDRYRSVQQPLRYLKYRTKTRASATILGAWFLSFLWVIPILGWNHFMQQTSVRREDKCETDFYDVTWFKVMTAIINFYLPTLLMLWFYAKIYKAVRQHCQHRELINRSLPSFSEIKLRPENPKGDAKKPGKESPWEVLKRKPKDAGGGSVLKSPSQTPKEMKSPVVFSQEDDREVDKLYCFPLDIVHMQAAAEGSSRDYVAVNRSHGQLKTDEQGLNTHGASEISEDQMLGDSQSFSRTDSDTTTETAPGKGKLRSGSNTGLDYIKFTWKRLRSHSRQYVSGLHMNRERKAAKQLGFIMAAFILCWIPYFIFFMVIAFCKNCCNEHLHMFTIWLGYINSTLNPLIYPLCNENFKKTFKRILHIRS
Assay [11] concerns the target Beta-2 adrenergic receptor (Homo sapiens) (UniProt P07550). As to the kind of experiment: Agonist activity at beta2 adrenergic receptor in human A431 cells at 1 uM preincubated for 1 hr followed by epinephrine addition by DMR assay. It counts as cell-based.
Assay [12] addresses Hydroxycarboxylic acid receptor 2 (Homo sapiens) (UniProt Q8TDS4). Nature of the assay: Agonist activity at GPR109a receptor in human A431 cells at 1 uM preincubated for 1 hr followed by niacin addition by DMR assay. It is filed as cell-based.

The source of these data is ChEMBL document CHEMBL4041526, “Discovery of 2H-Chromen-2-one Derivatives as G Protein-Coupled Receptor-35 Agonists” (J Med Chem, 2017).

Calls of active or inactive are those of the source. The rule behind the calls is not given here.

T1 sequence (Q9HC97 whole entry): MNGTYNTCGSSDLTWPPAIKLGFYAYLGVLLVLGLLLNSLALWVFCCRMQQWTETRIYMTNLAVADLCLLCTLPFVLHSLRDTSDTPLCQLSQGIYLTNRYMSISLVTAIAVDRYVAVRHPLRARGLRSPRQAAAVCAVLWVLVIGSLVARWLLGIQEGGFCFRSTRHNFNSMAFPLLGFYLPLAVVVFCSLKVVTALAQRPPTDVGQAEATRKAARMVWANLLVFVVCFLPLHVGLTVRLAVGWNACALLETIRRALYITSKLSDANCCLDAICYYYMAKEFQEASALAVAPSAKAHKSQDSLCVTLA
Chain of Beta-2 adrenergic receptor (Homo sapiens) (P07550 whole entry, looked up): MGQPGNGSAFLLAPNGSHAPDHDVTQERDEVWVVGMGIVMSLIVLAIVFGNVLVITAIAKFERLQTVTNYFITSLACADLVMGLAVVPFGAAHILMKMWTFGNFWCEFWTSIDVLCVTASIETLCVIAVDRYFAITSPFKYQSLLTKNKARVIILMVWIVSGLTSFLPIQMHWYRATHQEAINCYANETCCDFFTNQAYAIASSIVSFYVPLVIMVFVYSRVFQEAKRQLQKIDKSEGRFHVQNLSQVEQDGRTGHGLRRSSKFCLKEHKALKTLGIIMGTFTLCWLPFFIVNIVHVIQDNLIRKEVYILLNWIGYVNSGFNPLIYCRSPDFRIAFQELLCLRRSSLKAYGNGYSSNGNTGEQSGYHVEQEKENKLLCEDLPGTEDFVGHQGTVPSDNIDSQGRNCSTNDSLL
Chain of Hydroxycarboxylic acid receptor 2 (Homo sapiens) (Q8TDS4 whole entry): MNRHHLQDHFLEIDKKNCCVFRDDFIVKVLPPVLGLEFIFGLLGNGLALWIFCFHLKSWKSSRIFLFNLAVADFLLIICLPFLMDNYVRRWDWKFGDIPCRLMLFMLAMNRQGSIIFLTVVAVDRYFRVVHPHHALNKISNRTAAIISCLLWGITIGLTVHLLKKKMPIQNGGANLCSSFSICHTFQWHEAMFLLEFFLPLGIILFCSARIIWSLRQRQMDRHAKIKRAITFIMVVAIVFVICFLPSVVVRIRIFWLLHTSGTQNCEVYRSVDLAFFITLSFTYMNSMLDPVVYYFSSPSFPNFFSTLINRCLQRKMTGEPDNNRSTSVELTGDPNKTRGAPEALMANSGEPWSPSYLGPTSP

As to `O=c1oc2c(Br)c(O)c(Br)cc2cc1-c1nnn[nH]1`, the IC50 in assay [1] was determined as 23 nM. In [2], the Efficacy was determined as 126%. In addition, the result in assay [3] was inactive. The values for the EC50 in [4], in assay [5] (read-out: EC50) and in [5] (read-out: pEC50 (converted)) were 1540 nM, 68 nM and 66.7 nM, respectively.
Consider `O=C(O)c1cc2cc(Cl)ccc2oc1=O`, for which the IC50 in [1] is 13200 nM. Also, in assay [3], the outcome was inactive. Also, the EC50 in [5] (read-out: EC50) was 13500 nM.
The corresponding values for `COc1c(Br)cc2cc(-c3nnn[nH]3)c(=O)oc2c1[N+](=O)[O-]` are 2820 nM, “inactive” and 2660 nM.
With `O=C(O)c1cc2cc(Br)c(O)c(Br)c2oc1=O`, the IC50 in assay [1] turned out to be 56 nM. Further, the Efficacy in [2] worked out at 168%. In addition, in assay [3], the outcome was inactive. In addition, the EC50 is 3630 nM in assay [4] and 150 nM in assay [5] (read-out: EC50).
On to `COc1c(Br)cc2cc(C(=O)O)c(=O)oc2c1Br`, for which the IC50 in [1] was 750 nM. Moreover, the outcome in [3] was inactive. In addition, in [5] (read-out: EC50), the EC50 worked out at 890 nM.
The corresponding values for `N#Cc1cc2cc(Br)c(O)cc2oc1=O` are 9330 nM, “inactive” and 9270 nM.
The corresponding values for `O=c1oc2c([N+](=O)[O-])cc(Br)cc2cc1-c1nnn[nH]1` are 330 nM, “inactive” and 330 nM.
For `N#Cc1cc2cc(Cl)cc(Cl)c2oc1=O` the same measures were 8610 nM, “inactive” and 8610 nM.
As to `N#Cc1cc2cc(Br)c(O)c(Br)c2oc1=O`, in assay [1], the IC50 was 2890 nM. Moreover, the outcome in [3] was inactive. Further, the EC50 in [5] (read-out: EC50) came to 2330 nM.
`COc1c(Br)cc2cc(-c3nnn[nH]3)c(=O)oc2c1Br`: in [1], the IC50 was 460 nM. Besides, the Efficacy in assay [2] stood at 86.4%. Moreover, the outcome in [3] was inactive. The figures for the EC50 in assay [4] and in assay [5] (read-out: EC50) were 14100 nM and 1410 nM, respectively.
On to `N#Cc1cc2cc(Cl)ccc2oc1=O`, for which the IC50 in assay [1] is 21400 nM. Besides, the outcome in [3] was inactive. Also, the EC50 in assay [5] (read-out: EC50) is 21400 nM.
Regarding `O=C(O)c1cc2cc(Br)ccc2oc1=O`, in [1], the half-inhibitory concentration (IC50) amounted to 11300 nM. In assay [3], the result was inactive. Besides, the EC50 in assay [5] (read-out: EC50) worked out at 10800 nM.
Consider `N#Cc1cc2cc(Br)cc(Br)c2oc1=O`, for which, in [1], the IC50 was determined as 14900 nM. The outcome in assay [3] was inactive. The EC50 in assay [5] (read-out: EC50) was found to be 17700 nM.
For `CC(C)c1ccc2oc3nc(N)c(C(=O)O)cc3c(=O)c2c1` [AMLEXANOX], the EC50 in assay [6] amounted to 4 µM.
On to `COc1c(Br)cc2cc(C#N)c(=O)oc2c1Br`, for which the IC50 in assay [1] came out at 590 nM. In addition, in assay [3], the result was inactive. Also, the EC50 in assay [5] (read-out: EC50) was found to be 8220 nM.
As to `O=C(O)c1cc2cc(Br)c(O)c([N+](=O)[O-])c2oc1=O`, the IC50 in assay [1] was found to be 31 nM. Further, the Efficacy in [2] was 111%. The outcome in assay [3] was inactive. The EC50 turned out to be 479 nM in assay [4] and 51 nM in assay [5] (read-out: EC50).
Take `O=C(O)c1cc2cc(Cl)cc(Cl)c2oc1=O`: the half-inhibitory concentration (IC50) in [1] amounted to 2300 nM. In addition, in assay [3], the outcome was inactive. For the same compound, the EC50 in [5] (read-out: EC50) amounted to 2020 nM.
As for `CCCOc1ccccc1-c1nc2[nH]nnc2c(=O)[nH]1`, the Efficacy in [2] came to 100%.
With `O=c1oc2c([N+](=O)[O-])c(O)c([N+](=O)[O-])cc2cc1-c1nnn[nH]1`, the 50% inhibitory concentration (IC50) in assay [1] was determined as 13 nM. Moreover, in [2], the Efficacy was determined as 107%. Also, the outcome in [3] was inactive. For the same compound, the EC50 in [4] worked out at 288 nM; in assay [5] (read-out: EC50) it was 14 nM.
In the case of `N#Cc1cc2cc(Br)cc([N+](=O)[O-])c2oc1=O`, the IC50 in [1] was determined as 650 nM. The outcome in [3] was inactive. The EC50 in [5] (read-out: EC50) turned out to be 700 nM.
In the case of `O=c1oc2c(Br)cc(Br)cc2cc1-c1nnn[nH]1`, in assay [1], the 50% inhibitory concentration (IC50) amounted to 380 nM. In addition, the Efficacy in [2] was found to be 81.3%. Further, the outcome in assay [3] was inactive. The figures for the EC50 in [4] and in [5] (read-out: EC50) were 7050 nM and 930 nM, respectively.
Take `O=C(O)c1cc2cc(Br)c(O)cc2oc1=O`: in assay [1], the IC50 is 3760 nM. Besides, the outcome in [3] was inactive. In addition, the EC50 in assay [5] (read-out: EC50) came to 4340 nM.
As for `O=C(O)c1cc2cc(Br)cc([N+](=O)[O-])c2oc1=O`, in assay [1], the IC50 was 3750 nM. Further, in [3], the outcome was inactive. Also, the EC50 in assay [5] (read-out: EC50) was found to be 4270 nM.
`N#Cc1cc(NC(=O)C(=O)O)c(Cl)c(NC(=O)C(=O)O)c1` [LODOXAMIDE] displayed an EC50 in assay [6] of 4 µM.
Regarding `O=C(O)c1cc2ccccc2oc1=O` [COUMARIN-3-CARBOXYLIC ACID], the IC50 in assay [1] is 100000 nM. Besides, the outcome in assay [3] was inactive. For the same compound, the EC50 in assay [5] (read-out: EC50) is 92300 nM.
As to `COc1c(Br)cc2cc(C#N)c(=O)oc2c1[N+](=O)[O-]`, the 50% inhibitory concentration (IC50) in assay [1] is 1690 nM. Besides, the outcome in assay [3] was inactive. Moreover, the EC50 in assay [5] (read-out: EC50) came to 2910 nM.
For `O=C(O)c1cc(=O)c2c(OCC(O)COc3cccc4oc(C(=O)O)cc(=O)c34)cccc2o1` [CROMOLYN], the EC50 amounted to 52 nM in assay [7] and 7 µM in assay [6].
With `COc1cc2oc(=O)c(-c3nnn[nH]3)cc2cc1Br`, the IC50 in assay [1] was 14100 nM. Further, the result in assay [3] was inactive. Further, the EC50 in [5] (read-out: EC50) was found to be 14800 nM.
For `O=c1oc2cc(O)c(Br)cc2cc1-c1nnn[nH]1` the same measures were 483 nM, “inactive” and 710 nM.
For the compound `O=c1oc2c([N+](=O)[O-])c(O)c(Br)cc2cc1-c1nnn[nH]1`, the outcome in assay [8], in assay [9], in [10], in assay [11], in [3] and in [12] was inactive. In [1], the Activity entry was “Dose-dependent effect”. In assay [1], the IC50 is 8.6 nM. In addition, in assay [2], the Efficacy was determined as 104%. Also, the values for the EC50 in [4] and in assay [5] (read-out: EC50) were 197 nM and 5.8 nM, respectively.
`O=c1oc2ccccc2cc1-c1nn[nH]n1`: the concentration for half-maximal inhibition (IC50) in [1] is 5080 nM. The outcome in [3] was inactive. Moreover, in assay [5] (read-out: EC50), the EC50 was 6760 nM.
The corresponding values for `O=C(O)c1cc2cc(Br)cc(Br)c2oc1=O` are 1080 nM, “inactive” and 1750 nM.
`N#Cc1cc2ccccc2oc1=O`: the EC50 result in [5] is recorded as “Not Active”.

A word on the IC50: it is the concentration that inhibits the measured activity by half.
